High-throughput results deposited in PubChem by several laboratories.
The list is not random: actives were taken first. Their share in the collection is about 1.5%.
Hsp70 activator: Hsp70 transcriptional activators, primary screen, cell-based, HeLa, Hsp70 promoter luciferase, luminescence, 10 µM. activation, % at 10 µM. HeLa Hsp70 promoter luciferase reporter; scaled: vehicle 0, proteasome-inhibitor control 100%. hit rate 0.04% among 200,000;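 active = activation above the mean across all tested compounds plus 3 SD, cutoff set per campaign, cut at about 5.5% in these data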;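 note: 100% = MG132 at 30 µM as the positive control and 0% = DMSO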
p97 inhibitor: inhibitors of human p97 ATPase, primary screen, biochemical; inhibition, % at 8 µM; AID 1481, 2009; hit rate 0.42% among 220,000; recombinant p97 ATPase, Kinase-Glo ATP luminescence, 3 h; in the data active = inhibition above about 15%;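 note: 0% = DMSO vehicle and 100% = wells lacking enzyme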
PKD1 inh: inhibitors of human PKD1 kinase, biochemical, fluorescence polarization. inhibition, % (no concentration beside the values). PKD1 kinase fluorescence polarization assay. AID 797, 2007. Serine/threonine-protein kinase D1 (Homo sapiens), Q15139. hit rate 0.056% among 200,000; in the data active = inhibition above about 50%
PP1 inh: PP1-alpha phosphatase inhibitors, primary screen, counter-screen for PP5 inhibitor project, biochemical, fluorescence, OMFP substrate, single point; hit rate 0.9% among 320,000; purified PP1alpha; inhibition, % at 6.7 µM; Serine/threonine-protein phosphatase PP1-alpha catalytic subunit (Homo sapiens), P62136;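 active = inhibition above the mean inhibition of all tested compounds plus 3 SD, computed separately for each screening campaign, cut at about 15% in these data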
Target sequence (P62136 whole entry, looked up): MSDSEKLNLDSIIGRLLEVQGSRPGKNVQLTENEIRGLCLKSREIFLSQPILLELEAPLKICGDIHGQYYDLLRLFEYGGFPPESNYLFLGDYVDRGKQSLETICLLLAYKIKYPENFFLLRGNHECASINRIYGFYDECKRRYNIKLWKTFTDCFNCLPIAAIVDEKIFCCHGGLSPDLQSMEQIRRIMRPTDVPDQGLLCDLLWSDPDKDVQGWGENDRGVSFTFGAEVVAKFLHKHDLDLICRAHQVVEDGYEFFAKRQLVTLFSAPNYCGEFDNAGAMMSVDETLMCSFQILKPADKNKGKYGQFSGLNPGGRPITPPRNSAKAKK
PP5 inh: PP5 phosphatase inhibitors, primary screen, biochemical, fluorescence. Serine/threonine-protein phosphatase 5 (Homo sapiens), P53041. inhibition, % at 6.7 µM. hit rate 0.18% among 320,000. purified PP5c, OMFP substrate fluorescence;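 active = inhibition above the campaign's mean inhibition across all tested compounds plus 3 SD, cut at about 9.5% in these data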;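 note: 0% = DMSO only and 100% = 100 µM cantharidin control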
RBBP9 inh: human RBBP9 inhibitors, primary screen, biochemical, fluorescence polarization, FP-Rh probe, HTS. recombinant RBBP9. Serine hydrolase RBBP9 (Homo sapiens), O75884. hit rate 0.2% among 220,000. inhibition, % at 7.94 µM;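 active = inhibition above the campaign mean of all tested compounds plus 3 SD, cut at about 14% in these data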;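 note: plate controls were DMSO wells with RBBP9 for no effect and wells lacking RBBP9 protein for full effect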
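Test system: recombinant human RBBP9; Timing: 30 min then 45 min, 25 °C; Detection: fluorescence polarization; Control set: RBBP9 with DMSO as uninhibited control, no-protein wells as full inhibition; Compound dosing: one concentration, 7.94 µM nominal, 0.794% DMSO; Probe or stimulus: FP-Rh activity-based probe, 375 nM before mixing.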
PP1 confirm: PP1 phosphatase inhibitors, confirmation, biochemical, fluorescence, OMFP substrate, triplicate. shares compounds with PP1 inh. purified PP1alpha. inhibition, % at 6.7 µM. hit rate 52% among 1,900. AID 2358, 2010;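 active = mean PP1 inhibition above a set limit taken from the earlier primary screen, cut at about 15% in these data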
PP5 counter: PP5 phosphatase inhibition by PP1 hits, confirmation, counter-screen for PP1 inhibitor project, biochemical, fluorescence, triplicate; purified PP5c, OMFP fluorescence; inhibition, % at 6.7 µM; shares compounds with PP1 inh; AID 2360, 2010; hit rate 4% among 1,900;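 active = mean PP5 inhibition over triplicate wells above about 9.5% taken from the earlier PP1 screen, limit read from the data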
An asterisk follows results filed as active; · = not tested or not shown.

SMILES | Hsp70 activator | p97 inhibitor | PKD1 inh | PP1 inh | PP5 inh | RBBP9 inh | PP1 confirm | PP5 counter
CCCCNC(=O)COc1ccccc1[N+](=O)[O-] | 0 | -3 | 1 | 1 | 0 | -7 | · | ·
CC1=C(C(=O)Nc2cccc(C(=O)NC3CCCCC3C)c2)SCCO1 (stereo unspecified) | · | · | · | -3 | -1 | · | · | ·
CN(C)c1ccc(P(=O)(CC(=O)N/N=C/c2ccc(C#N)cc2)OCCCl)cc1 (stereo unspecified) | 0 | 3 | -6 | 0 | -1 | 1 | · | ·
CCN(c1ccccc1)S(=O)(=O)c1ccc(C(=O)Nc2nnc(-c3ccco3)o2)cc1 | 0 | 4 | -3 | 19* | 6 | -2 | 23* | 2
C#CCn1c(=NC(=O)c2ccccc2[N+](=O)[O-])sc2cc(S(C)(=O)=O)ccc21 | 0 | 3 | 9 | -3 | 1 | -12 | · | ·
CCc1ccccc1OCC(=O)Nc1nc(-c2cccnc2)cs1 | 0 | -5 | -8 | 45* | 10* | -14 | 44* | 1
O=C(N/N=C/c1ccc2c(c1)OCO2)c1ccc(NC(=O)c2ccc(F)cc2)cc1 | · | · | · | 19* | 4 | · | 30* | -3
CCc1cc2c(=O)c(-c3nc(C)cs3)coc2cc1O | · | -4 | · | 20* | 0 | -7 | 12 | -4
O=C(CSc1nnc(-c2ccccc2O)o1)Oc1ccc(OCc2ccccc2)cc1 | 0 | -5 | 2 | 24* | 2 | -7 | 30* | -5
CCN(CC)CCN(C(=O)c1ccc2c(c1)CCCC2)c1nc2cc(OC)c(OC)cc2s1 | · | · | · | 24* | 17* | · | -3 | 2
CCCN(CCC)S(=O)(=O)c1ccc(C(=O)Nc2nnc(CSC)o2)cc1 | 0 | -9 | -8 | 24* | -2 | -14 | 22* | -2
O=[N+]([O-])c1ccccc1/C=C/C=N/n1c(-c2ccc(Cl)cc2)n[nH]c1=S | 0 | -3 | -7 | 25* | 2 | 3 | 28* | -3
O=C(O)c1ccc(N=Nc2c(O)ccc3ncccc23)cc1 | · | · | · | 21* | 4 | · | 14 | 0
CCN(CC)S(=O)(=O)c1ccc(N2CCCC2)c(NC(=O)C2=NN(c3ccccc3)C(=O)CC2)c1 | · | · | · | 4 | 0 | · | · | ·
NNC(=O)c1ccc(COc2ccc3ccccc3c2)cc1 | · | 1 | · | 21* | -2 | -5 | 9 | -2
Cc1ccc(Oc2nc(CN3CCOCC3)nc3sc4c(c23)CCC(C)C4)cc1 (stereo unspecified) | 0 | -1 | 11 | -5 | -7 | -1 | · | ·
COc1ccc(C(=O)CSc2nnc(CNc3ccc(C)cc3C)n2Cc2ccco2)cc1 | 0 | 1 | -4 | 23* | 9 | -12 | 8 | 1
COc1ccccc1C(=O)Nc1cc(-c2nn3c(C)nnc3s2)ccc1C | 0 | -5 | -15 | · | · | -5 | · | ·
Cc1ccccc1C(C(=O)NCc1ccco1)N(CC1CCCO1)C(=O)Cn1nnc2ccccc21 (stereo unspecified) | 0 | 9 | 1 | 0 | 2 | 5 | · | ·
O=C(Cn1c(=O)n(-c2ccc(F)cc2)c(=O)c2sccc21)c1ccccc1 | 0 | 3 | -9 | 1 | -4 | -8 | · | ·
O=C(Cc1ccc(S(=O)(=O)N2CCOCC2)s1)N(Cc1ccccc1)c1ccccc1 | · | · | · | 58* | 1 | · | 4 | -2
O=C(Nc1cccc(O)c1)C(Cc1ccccc1)N1C(=O)c2cccc3cccc(c23)C1=O (stereo unspecified) | 0 | 8 | 0 | 19* | 1 | -15 | 29* | 1
O=c1cc(-c2ccccc2Cl)oc2cccc(O)c12 | 0 | -1 | 3 | 3 | 2 | -11 | · | ·
O=C(CSc1n[nH]c(=O)[nH]c1=O)Nc1ccc2c(c1)C(=O)c1ccccc1C2=O | · | 10 | · | 21* | 0 | -8 | 31* | -1
